Compounds with a hit are over-represented: about 12% of the library has one in this group of screens.
Diaph inh CS – diaphorase inhibition or chemical oxidation counter-screen; diaphorase resazurin-to-resorufin fluorescence, NADH, 16 min; bacterial (C. kluyveri) enzyme, not human; inhibition, % at 20 µM; 190,000 tested, 0.69% active; AID 1217;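 active = primary screen inhibition at 20 µM above a set limit, cut at about 50% in these data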;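 also: plate controls were DMSO with full reaction for no effect and wells lacking NADH for full effect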
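Assay system: diaphorase enzyme from Clostridium kluyveri. Quantity: enzyme working solution with 0.14 U/mL diaphorase. Schedule: reaction incubation of 16 min at room temperature. Technique: resorufin fluorescence, excitation 544 nm, emission 590 nm. Controls: No-NADH positive control and DMSO neutral control.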
ROMK primary – modulates human ROMK potassium channel activity | Tet-inducible ROMK, thallium flux fluorescence; actives lie on both sides | B-score at 10 µM | 130,000 tested, 2% active | AID 1918;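 active = signal ratio slope over the read window, or its plate-corrected B-score, at least 3 SD from the plate mean, either direction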;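 also: B-score of the F/F0 ratio slope over 7 to 12 s after thallium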
Target sequence (P48048 whole entry, looked up): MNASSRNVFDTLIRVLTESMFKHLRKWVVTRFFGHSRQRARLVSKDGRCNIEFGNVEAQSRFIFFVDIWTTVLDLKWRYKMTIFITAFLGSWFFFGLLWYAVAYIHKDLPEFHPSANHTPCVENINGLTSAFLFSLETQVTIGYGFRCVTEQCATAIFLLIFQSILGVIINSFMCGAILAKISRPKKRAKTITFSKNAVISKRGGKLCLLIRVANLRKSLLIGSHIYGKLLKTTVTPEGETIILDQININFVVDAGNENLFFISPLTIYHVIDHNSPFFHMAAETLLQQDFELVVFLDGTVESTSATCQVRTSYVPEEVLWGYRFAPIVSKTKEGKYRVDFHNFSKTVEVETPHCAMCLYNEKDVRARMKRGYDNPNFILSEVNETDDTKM
Diaph act CS – counter-screen for diaphorase-based assays: diaphorase activators and chemical reducers | Diaphorase/resazurin coupled assay, resorufin fluorescence, 16 min; active compounds read high; 1 = vehicle wells, 0 = NADH-free wells | AID 1229 | 190,000 tested, 0.005% active | activation factor at 20 µM;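 active = diaphorase activity raised at least twofold by the compound at 20 µM; inactive = activation factor below 2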
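Material: bacterial diaphorase enzyme (C. kluyveri); amount: enzyme 0.07 U/mL final; reagent: NADH substrate 0.114 mM plus resazurin dye 0.1 mM, final; doses: single compound dose of 20 µM, 1% DMSO final; timing: 16 min enzyme reaction, ambient temperature; measured by: fluorescence of resorufin, 544 nm excitation, 590 nm emission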
Lmaj promast – inhibitors of Leishmania major promastigote growth. Leishmania major promastigotes, resazurin fluorescence viability. inhibition, % at 10 µM. 200,000 tested, 9% active. AID 1063; in the data active = inhibition above about 50%;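 also: promastigotes grown with compound for 44 hours at 28 °C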
WT yeast gro inh – growth inhibition of WT yeast, mitochondrial fusion screen. mitochondrial fusion phenotypic screen, WT strain. inhibition, % at 10 µM. 190,000 tested, 2.1% active. AID 1362; in the data active = inhibition above about 58%; tested in S. cerevisiae
KCC2 mod – KCC2 (human) Cl- transport modulation | Q9H2X9 | KCC2 cells, thallium flux FluoZin-2 fluorescence | B-score of Tl+ flux slope (higher = more flux/activation; lower = inhibition) at 10 µM | 190,000 tested, 2.2% active;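 active = thallium flux slope and its plate-corrected score both differing from the plate sample mean at a set confidence after two filtering rounds, in either direction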;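 also: slope of fluorescence scaled to starting intensity during 10 to 20 s after thallium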
The depositor's hits bear a star; nt = no result given.

SMILES	Diaph inh CS	ROMK primary	Diaph act CS	Lmaj promast	WT yeast gro inh	KCC2 mod
Cc1cc(N2CCOCC2)nc2ccc(NC(=S)N3CCCCC3C)cc12 (stereo not given)	20	-0.49	0.8	85*	-36	0.78
CCCCCCc1cc2cc(C(=O)NC)c(=N)oc2cc1O	18	nt	0.8	58*	23	1.4
Cc1ccc(O)c(-c2cc3ccccc3[nH]2)c1	32	-0.035	0.7	59*	18	0.57
FC(F)(F)c1cnc(NNC(=S)Nc2ccccc2Cl)c(Cl)c1	8	nt	0.9	-6	30	29*
O=C(Cc1c(F)cccc1Cl)Nc1ccccc1N1CCCCC1	5	0.38	0.9	-2	8	-0.084
O=C(C1CCN(c2ccc(N3CCOCC3)nn2)CC1)N1CCN(c2ccc(F)cc2)CC1	24	-0.077	0.8	97*	-9	-0.035
CC1CCCc2sc3nc(NCc4ccco4)n4ncnc4c3c21 (stereo not given)	8	nt	0.9	7	79*	0.16
Cc1cc2oc(=O)cc(CN3CCN(C/C=C/c4ccccc4)CC3)c2cc1O	14	-3.1	0.9	100*	9	0.46
COc1ccccc1C1Nc2cccc3cccc(c23)N1	57*	-0.41	0.4	17	19	-0.74
CC(OC(=O)CCc1nc2ccccc2[nH]c1=O)c1ccccc1 (stereo not given)	6	0.34	0.9	-5	4	-0.12
COc1ncnc2c1oc1nc(C(C)C)c3c(c12)CC(C)(C)OC3	88*	-1	0.1	10	-1	nt
C/C(CCc1ccc2c(c1)OCO2)=N\N=C(/N)SC1CC(=O)N(c2ccc(Cl)cc2)C1=O (stereo not given)	30	nt	0.7	3	65*	-0.75
CC1CCc2onc(C(=O)O)c2C1 (stereo not given)	4	0.2	1	-6	-13	-1
CCOC(=O)N1CCN(C(=O)C(C)(C)Oc2ccc(Cl)cc2)CC1	9	nt	0.9	-4	7	-0.41
CC12c3ccccc3C(c3ccccc31)C1C(=O)N(c3cccnc3)C(=O)C12 (stereo not given)	12	nt	0.9	50	-12	0.015
CC(C)CCn1c(O)c(N=NC(=O)Cn2ccc(C(F)(F)F)n2)c2ccccc21	18	0.019	0.8	52*	-8	1.1
COc1ccc(C(=O)NC(=S)N2CCOCC2)cc1OC	10	0.12	0.9	-5	-10	1.2
O=C(Nc1nc(-c2cc(F)ccc2F)cs1)c1ccccn1	-4	1.3*	1	9	7	7.4*
COc1ccc(C(=O)NNC(=O)C2CCCN(C3CC(=O)N(c4ccccc4)C3=O)C2)cc1 (stereo not given)	nt	-1	nt	nt	nt	-0.13
CC1CCCC(C)N1C(=O)CSc1nnc(-c2c[nH]c3ccccc23)o1 (stereo not given)	29	0.7	0.7	23	13	nt
O=C(C1CCN(Cc2ccc(F)cc2)CC1)N1CCN(C/C=C/c2ccccc2)CC1	6	-0.49	0.9	73*	-2	-0.63
COc1ccc(Cl)cc1Nc1nc(-c2sc(NC(=O)CC(C)C)nc2C)cs1	23	nt	0.8	32	-6	0.071
CC(C)(C)c1ccc(C(=O)NC(=S)Nc2nc3c(s2)CCCC3)cc1	13	0.95	0.9	67*	40	12*
N#CCSc1n[nH]c2nc3c(c(=O)n12)C1(CCCC1)Cc1ccccc1-3	7	nt	0.9	-7	29	-3.5*
COc1ccc(Cl)cc1C(=O)CSc1nnnn1C1CCCCC1	22	nt	0.8	9	72*	-0.55
SMILES	Diaph inh CS	ROMK primary	Diaph act CS	Lmaj promast	WT yeast gro inh	KCC2 mod
Cc1c(Cl)cccc1NC(=O)COC(=O)c1c2c(nc3ccccc13)CCN(Cc1ccccc1)C2	14	-1.2	0.9	99*	39	0.94
CCn1c(=O)cc(SCC(=O)N2CCN(C3CCCCC3)CC2)c2ccccc21	12	-2.6	0.9	51*	-4	nt
CCCCNC(=S)N(C)/N=C/c1c(C)[nH]c2ccccc12	21	0.044	0.8	56*	-2	1.2
Cc1nc(SC(C(N)=O)c2ccccc2)c(C#N)c(C)c1C (stereo not given)	nt	-0.48	nt	nt	nt	0.3
CC(CCc1ccccc1)NC(=O)C(=O)N1CCOCC1 (stereo not given)	6	0.23	0.9	-5	0	0.064
CC(/C=C/C=C/c1ccccc1)=N/NC(=O)CNc1ccccc1C	7	0.37	0.9	-3	1	1
Cc1ccc(NC(=O)C2CC(=O)N(CCc3ccccc3)C2)c(C)c1 (stereo not given)	15	-0.067	0.8	-2	6	-0.39
O=C(O)COCC(=O)Nc1ccc(-n2nc(C(F)(F)F)cc2-c2cccs2)cc1	nt	-0.0067	nt	nt	nt	0.066
Cn1c(/C=C/c2ccccc2)nc2ccccc21	16	-0.13	0.8	12	67*	0.12
Cc1ccc(S(=O)(=O)NC(C(=O)O)c2ccccc2)cc1 (stereo not given)	20	-0.62	0.8	-8	-15	0.16
Nc1[nH]n2c(=O)cc(-c3ccccc3)nc2c1N=Nc1ccc2c(c1)OCO2	68*	0.87	0.3	3	16	nt
CCN(CC)C1=CC(=[N+]2CCCC2)CC(C)(C)C1	3	-0.16	1	100*	-11	0.46
O=C(COC(=O)c1cccnc1Cl)Nc1ccc2c(c1)OCCO2	4	-0.52	1	4	-17	1.2
CCN(CC(=O)Nc1ccccc1SC)Cc1nc2ccccc2c(=O)[nH]1	nt	nt	nt	nt	nt	-1
CCOc1ccc(N=C2NC(=O)S/C2=C\c2ccc(N(C)C)cc2)cc1	4	nt	1	3	-9	nt
Cc1cc(C)n(/N=C/c2ccccc2O)c(=O)c1	5	-0.024	1	-6	-13	-0.17
COc1cccc(CC2(CO)CCN(Cc3ccc(NC(C)=O)cc3)CC2)c1	17	0.4	0.8	-6	2	1.2

Screens from PubChem BioAssay.
